The record followed here is ChEMBL document CHEMBL1132282, “Discovery of novel non-peptide CCR1 receptor antagonists” (J Med Chem, 1999).

Molecules are shown by their SMILES.

Experiment [1] addresses T1, C-C chemokine receptor type 1 (Homo sapiens, UniProt P32246).
T1 sequence (P32246 whole entry): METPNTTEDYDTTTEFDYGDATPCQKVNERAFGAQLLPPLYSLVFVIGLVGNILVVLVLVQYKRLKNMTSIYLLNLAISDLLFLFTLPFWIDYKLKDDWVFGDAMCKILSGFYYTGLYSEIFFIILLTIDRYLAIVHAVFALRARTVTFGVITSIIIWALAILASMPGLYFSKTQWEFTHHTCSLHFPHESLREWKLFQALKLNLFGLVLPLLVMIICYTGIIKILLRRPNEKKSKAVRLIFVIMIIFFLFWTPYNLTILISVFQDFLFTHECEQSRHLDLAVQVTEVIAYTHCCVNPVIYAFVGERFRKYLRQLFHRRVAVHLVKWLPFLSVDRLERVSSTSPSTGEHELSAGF
Briefly: Inhibition of MIP-1-alpha-induced intracellular calcium mobilization in HEK293 cells expressing human CCR1 receptor. The experiment is classed as functional, cell-based. Put shortly:
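HEK-293 cells overexpressing human CCR1 plated at 80 000 cells/well on poly-D-lysine, cultured one day, loaded with 4 μM Fluo-3 for 1 h at 37 °C in HBSS/Hepes with probenecid, then washed. Compound pretreatment 10 min at 37 °C, then 30 nM MIP-1α stimulation. FLIPR fluorescence read over 3 min at 37 °C. Six-concentration dose curves give IC50.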
On the technique in general: Calcium assays in cells follow changes in intracellular calcium, usually with a dye or a luminescent sensor.

For experiment [2], the target named is T1, C-C chemokine receptor type 1. Nature of the experiment: Inhibition of [125I]-MIP-1 alpha binding to recombinant human C-C chemokine receptor type 1 expressed in HEK293 cells. In kind it is cell-based.
In experiment [3] the target is T2, C-C chemokine receptor type 1 (Homo sapiens) (UniProt P32246).
T2 sequence (whole entry): T1 sequence (P32246 whole entry)
Briefly: Inhibition of [125I]-MIP-1 alpha binding to recombinant human C-C chemokine receptor type 1 expressed in HEK293 cells at 3 uM concentration. The experiment is classed as cell-based.

Experiment [4] addresses T2, C-C chemokine receptor type 1 (Homo sapiens). Nature of the experiment: Inhibition of [125I]-MIP-1 alpha binding to recombinant human C-C chemokine receptor type 1 expressed in HEK293 cells at 10 uM concentration. The experiment is classed as cell-based.

For `N#CC(CCCN1CCC(O)(c2ccc(Cl)cc2)CC1)c1ccc2ccccc2c1` (stereo unspecified), in experiment [1], the IC50 came to 7.1 µM. Moreover, in experiment [2], the Ki is 0.206 µM.
Regarding `N#CC1(c2ccccc2)CCN(CCCC2(C#N)c3ccccc3CSc3ccccc32)CC1` (stereo unspecified), in experiment [3], the inhibition is 0%.
As for `N#CC(CCCN1CCC(O)(c2ccc(N)cc2)CC1)(c1ccccc1)c1ccccc1`, the inhibition in experiment [4] is 33%.
In the case of `COc1ccc(C(C#N)CCCN2CCC(O)(c3ccc(Cl)cc3)CC2)cc1Br` (stereo unspecified), the IC50 in experiment [1] worked out at 1.9 µM. Also, in experiment [2], the Ki came out at 0.074 µM.
Turning to `N#CC(CCCN1CCCC(O)(c2ccc(F)cc2)C1)(c1ccccc1)c1ccccc1` (stereo unspecified), the inhibition in experiment [4] turned out to be 0%.
Consider `N#CC1(CCCN2CCC(O)(c3ccc(Cl)cc3)CC2)c2ccccc2C=Cc2ccccc21`, for which, in experiment [1], the IC50 came to 5.3 µM. In addition, the inhibition constant (Ki) in experiment [2] is 0.056 µM.
For `N#Cc1ccc(C2(O)CCN(CCCC(C#N)(c3ccccc3)c3ccccc3)CC2)cc1`, in experiment [1], the IC50 came out at 10.9 µM. Further, the Ki in experiment [2] is 0.092 µM.
As for `N#CC1(CCCN2CCC(C(=O)O)(c3ccccc3)CC2)c2ccccc2Cc2ccccc21`, the inhibition in experiment [4] was 15%.
`C[N+]1(CCCC(C#N)c2ccc3ccccc3c2)CCC(O)(c2ccc(Cl)cc2)CC1` (stereo unspecified): the IC50 in experiment [1] is 0.7 µM. The Ki in experiment [2] was determined as 0.022 µM.
On to `N#CC(CCCN1CCC(O)(c2ccc(Cl)cc2)CC1)(c1ccccc1)c1ccccc1` [BERLEX COMPOUND], for which the IC50 in experiment [1] stood at 2.5 µM. For the same compound, the Ki in experiment [2] was found to be 0.052 µM.
With `N#CC(CCCCN1CCC(O)(c2ccc(Cl)cc2)CC1)(c1ccccc1)c1ccccc1`, the IC50 in experiment [1] is 1.6 µM. Also, the inhibition constant Ki in experiment [2] came out at 0.078 µM.
Taken in the same sequence, the figures for `N#CC(CCCN1CCC(O)(c2ccc(Cl)cc2)CC1)c1cccc(O)c1` (stereo unspecified) were 9 µM and 0.156 µM.
Take `N#CC(CCN1CCC(O)(c2ccc(Cl)cc2)CC1)(c1ccccc1)c1ccccc1`: the IC50 in experiment [1] was determined as 0.4 µM. In addition, in experiment [2], the Ki was 4.06 µM.
For `N#CC(CCCN1CCC(O)(c2ccc(Cl)cc2)CC1)(c1ccccc1)N1CCCCC1` (stereo unspecified), the IC50 in experiment [1] is 4.8 µM. Besides, the Ki in experiment [2] amounted to 0.13 µM.
For `N#CC1(CCCN2CCC(C(O)(c3ccccc3)c3ccccc3)CC2)c2ccccc2CSc2ccccc21` (stereo unspecified), the inhibition in experiment [3] was 0%.
Take `N#CC(CCCCl)(CCCN1CCC(O)(c2ccc(Cl)cc2)CC1)c1ccccc1` (stereo unspecified): in experiment [1], the IC50 is 8.3 µM. In experiment [2], the inhibition constant Ki is 0.051 µM.
On to `OC1(c2ccc(Cl)cc2)CCN(CCCC(c2ccccc2)c2ccccc2)CC1`, for which, in experiment [1], the IC50 turned out to be 8.7 µM. For the same compound, the Ki in experiment [2] worked out at 0.116 µM.
With `N#CC(CCCN1CCC(O)(c2ccc(Cl)cc2)CC1)c1ccsc1` (stereo unspecified), the IC50 in experiment [1] was found to be 9.8 µM. Also, the Ki in experiment [2] was 0.236 µM.
With `COC(=O)C1(c2ccccc2)CCN(CCCC2(C#N)c3ccccc3Cc3ccccc32)CC1`, the inhibition in experiment [4] is 62%.
Same read-out and setting: the same measure for `N#CC(CCCN1CCC(O)(c2ccc(Cl)cc2)CC1)c1cccc(OCc2ccccc2)c1` (stereo unspecified): 0%.
In the case of `N#CC(CCCN1CCC(O)(c2ccc(-c3ccccc3)cc2)CC1)(c1ccccc1)c1ccccc1`, the inhibition in experiment [4] stood at 30%.
As for `N#CCC(C#N)(CCCN1CCC(O)(c2ccc(Cl)cc2)CC1)c1ccccc1` (stereo unspecified), the IC50 in experiment [1] was found to be 3.2 µM. The inhibitory constant (Ki) in experiment [2] is 0.125 µM.
As for `N#CC(CCCN1CCC(O)(c2ccc(Cl)cc2)CC1)c1ccccc1OCc1ccccc1` (stereo unspecified), the inhibition in experiment [4] is 46%.
In the case of `N#CC(CCCN1CCC(O)(c2ccc(Cl)cc2)CC1)c1cccc2ccccc12` (stereo unspecified), in experiment [4], the inhibition was found to be 51%.
For the compound `N#CC1(CCCN2CCC(O)(c3ccc(F)cc3)CC2)c2ccccc2CSc2ccccc21` (stereo unspecified), the IC50 in experiment [1] is 3 µM. The Ki in experiment [2] worked out at 0.044 µM.
With `CN1C(=O)c2ccccc2C(C#N)(CCCN2CCC(O)(c3ccc(Cl)cc3)CC2)c2ccccc21` (stereo unspecified), the half-maximal inhibitory concentration (IC50) in experiment [1] came out at 3.3 µM. Also, the Ki in experiment [2] worked out at 0.032 µM.
On to `CC(C#N)(CCCN1CCC(O)(c2ccc(Cl)cc2)CC1)c1ccccc1` (stereo unspecified), for which the Ki in experiment [2] is 0.46 µM.
Consider `CCOC(=O)C(C#N)(CCCN1CCC(O)(c2ccc(Cl)cc2)CC1)c1ccccc1` (stereo unspecified), for which the IC50 in experiment [1] came out at 7 µM. Further, the Ki in experiment [2] is 0.033 µM.
Take `N#CC1(CCCN2CCC(O)(c3ccc(Br)cc3)CC2)c2ccccc2Cc2ccccc21`: in experiment [2], the Ki stood at 0.029 µM.
Consider `N#CC(CCCN1CCC(O)(c2ccc(Cl)cc2)CC1)c1ccccc1C(F)(F)F` (stereo unspecified), for which the inhibition in experiment [4] was found to be 25%.
`N#CC(CCCN1CCC(O)(c2ccc(Cl)cc2)CC1)c1ccc(OCc2ccccc2)cc1` (stereo unspecified): in experiment [2], the Ki worked out at 3.43 µM.
Turning to `N#CC(CCCN1CCC(O)(c2ccc(Cl)cc2)CC1)c1cccs1` (stereo unspecified), the IC50 in experiment [1] was determined as 8.4 µM. The Ki in experiment [2] is 0.128 µM.
The matching figures for `C[N+]1(CCCC(c2ccccc2)c2ccccc2)CCC(O)(c2ccc(Cl)cc2)CC1` (stereo unspecified): 1.8 µM and 0.006 µM.
For `N#CC1(CCCN2CCC(O)(c3ccc(Cl)cc3)CC2)c2ccccc2COc2ccccc21` (stereo unspecified), the IC50 in experiment [1] amounted to 7.7 µM. For the same compound, in experiment [2], the Ki is 0.034 µM.
As for `N#CC(CCCN1CCC(O)(c2ccc(Cl)cc2)CC1)c1ccccc1Br` (stereo unspecified), in experiment [2], the Ki was determined as 0.366 µM.
As for `COc1ccc(C2(O)CCN(CCCC(C#N)(c3ccccc3)c3ccccc3)CC2)cc1`, the Ki in experiment [2] was 0.347 µM.
For `N#CC(CCCCCN1CCC(O)(c2ccc(Cl)cc2)CC1)(c1ccccc1)c1ccccc1`, the IC50 in experiment [1] came out at 5.6 µM. In addition, the Ki in experiment [2] came out at 0.099 µM.
On to `N#CC1(CCCN2CCC(c3ccccc3)CC2)c2ccccc2CSc2ccccc21` (stereo unspecified), for which the inhibition in experiment [3] worked out at 19%.
Regarding `N#CC(CCCN1CCC(O)(c2ccc(F)cc2)C1)(c1ccccc1)c1ccccc1` (stereo unspecified), the inhibition in experiment [4] worked out at 22%.
`N#CC(CCCN1CCC(O)(c2ccc(Cl)cc2)CC1)c1cccc(Oc2ccccc2)c1` (stereo unspecified): the Ki in experiment [2] worked out at 0.908 µM.
Still for that read-out and setting: for `N#CC(CCCN1CCC(CO)(c2ccccc2)CC1)(c1ccccc1)c1ccccc1` the value was 7.5 µM.
As to `CC(=O)C1(c2ccccc2)CCN(CCCC2(C#N)c3ccccc3CSc3ccccc32)CC1` (stereo unspecified), the inhibition in experiment [3] amounted to 0%.
Take `N#CC1(CCCN2CCC(O)(c3ccc(Cl)c(C(F)(F)F)c3)CC2)c2ccccc2CSc2ccccc21` (stereo unspecified): in experiment [2], the Ki turned out to be 0.224 µM.
Regarding `CN(C)c1ccc(C2(O)CCN(CCCC(C#N)(c3ccccc3)c3ccccc3)CC2)cc1`, the Ki in experiment [2] turned out to be 1.16 µM.
On the same count and under the same terms, the same measure for `N#CC(CCCN1CCC(O)(c2ccc(F)cc2)CC1)(c1ccccc1)c1ccccc1`: 0.136 µM.
Turning to `N#CC1(CCCN2CCC(O)(c3ccc(Cl)cc3)CC2)c2ccccc2CCc2ccccc21`, in experiment [1], the IC50 was determined as 7.7 µM. In addition, the inhibition constant Ki in experiment [2] worked out at 0.045 µM.
`N#CC(CCCN1CCC(O)(c2cccs2)CC1)(c1ccccc1)c1ccccc1`: in experiment [2], the inhibition constant Ki amounted to 1.02 µM.
For the compound `N#CC1(CCCN2CCC(O)(c3ccc(Cl)cc3)CC2)c2ccccc2CSc2ccccc21` (stereo unspecified), the IC50 in experiment [1] stood at 7 µM. The Ki in experiment [2] is 0.024 µM.
In the case of `Cn1cccc1C(C#N)CCCN1CCC(O)(c2ccc(Cl)cc2)CC1` (stereo unspecified), the Ki in experiment [2] worked out at 0.429 µM.
For the compound `N#CC(CCCN1CCC(O)(c2ccc(Cl)cc2)CC1)c1ccccc1` (stereo unspecified), in experiment [2], the Ki was 0.054 µM.
`N#CC(CCCN1CCC(O)(c2cccnc2)CC1)(c1ccccc1)c1ccccc1`: the Ki in experiment [2] turned out to be 0.206 µM.
With `N#Cc1ccccc1C(C#N)CCCN1CCC(O)(c2ccc(Cl)cc2)CC1` (stereo unspecified), in experiment [1], the IC50 is 5.8 µM. For the same compound, the Ki in experiment [2] turned out to be 0.098 µM.

As a reminder, the IC50 is the point on the concentration scale where inhibition reaches its midpoint. Usually Ki stands for a measure of affinity in units of concentration, obtained from inhibition or displacement. As a reminder, the inhibition is the drop in the measured response relative to a control, in per cent.
